Efflux pump mplx: inhibitors of Candida efflux pumps in yeast, primary screen, S. cerevisiae, Nile Red, multiplex | hit rate 0.44% among 330,000 | S. cerevisiae Candida pump triplex | inhibition, % at 10 µM;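 active means plate passing quality check with inhibition over a set limit, or well fluorescence over plate mean plus 4 SD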;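 further: Nile Red retained in pooled yeast measured as flow cytometry median fluorescence; 0% = buffer negative control and 100% = Enniatin B positive control; higher means more Nile Red kept so more efflux inhibition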
Mot1-301 SUMO: yeast Mot1-301 growth rescue at high temperature, primary screen, SUMOylation pathway inhibitor project, S. cerevisiae, ATP luminescence, 38.5C; hit rate 1% among 320,000; growth rescue, % at 18.8 µM; S. cerevisiae Mot1-301 growth rescue; percent above DMSO median, 100 means doubled; AID 2716, 2010;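 active means every valid replicate shows activation above 250% relative to neutral control wells; inactive means the rest, any valid replicate at or below 250%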;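 further: OY570 slx delta 5 strain wells were the positive control but not used for scaling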
UCH37 DUB inh: inhibitors of human UCH37 deubiquitinase, primary screen, biochemical, Ub-AMC cleavage, fluorescence; AID 588478, 2011; inhibition, % (no concentration beside the values); purified proteasome/UCH37; hit rate 0.33% among 330,000; Ubiquitin carboxyl-terminal hydrolase isozyme L5 (Homo sapiens), Q9Y5K5;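 active means mean inhibition over replicate wells above about 20%, limit read from the data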;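 further: 0% = compound-free wells with enzyme and 100% = wells lacking proteasome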
Target sequence (Q9Y5K5 whole entry, looked up): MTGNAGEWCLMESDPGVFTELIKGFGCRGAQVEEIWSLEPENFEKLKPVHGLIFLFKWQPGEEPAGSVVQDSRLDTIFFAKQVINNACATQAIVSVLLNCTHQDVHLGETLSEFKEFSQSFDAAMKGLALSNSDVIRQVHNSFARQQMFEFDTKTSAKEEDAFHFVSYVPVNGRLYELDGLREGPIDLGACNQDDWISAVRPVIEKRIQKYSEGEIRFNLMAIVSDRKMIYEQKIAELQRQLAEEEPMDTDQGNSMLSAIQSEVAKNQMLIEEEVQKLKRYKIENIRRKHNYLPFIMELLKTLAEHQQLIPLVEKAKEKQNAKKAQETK
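system = Proteasome-associated human UCH37 deubiquitinase | amount = 0.15 nM proteasome as dispensed | medium = pH 7.4 Tris-HCl (50 mM) with ovalbumin, ATP-MgCl2, DTT | incubation = 30 min preincubation with enzyme, 25 min cleavage at room temperature | detection = AMC fluorescence 355/460 nm | read-out basis = percent inhibition | controls = no-proteasome and no-compound wells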
RTF Ca sens inh: cardiac RTF calcium sensitivity inhibitors, primary screen, biochemical, IANBD-TnC fluorescence, EC70 calcium | Troponin I, cardiac muscle (Homo sapiens) + Troponin T, cardiac muscle (Homo sapiens) + … | IANBD-labeled cardiac RTF, Ca2+ fluorescence | inhibition, % at 7.15 µM | hit rate 0.12% among 340,000;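 active means inhibition above the mean inhibition of all tested compounds plus 3 SD, cut at about 17% in these data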;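 further: assay run at fixed EC70 calcium of 1.6 mM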
RTF Ca sens act: cardiac RTF calcium sensitivity activators, primary screen, biochemical, IANBD-TnC fluorescence, EC20 calcium; IANBD-labeled TnC RTF fluorescence at EC20 calcium; 0% EC20 calcium, 100% full calcium; activation, % at 7.2 µM; hit rate 0.24% among 340,000;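 active means activation above the mean over all tested compounds plus 3 SD, cut at about 30% in these data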;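 further: rise in fluorescence read as greater calcium sensitivity of cardiac thin filaments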
ARNT-TACC3 inh: disruptors of ARNT/TACC3 protein interaction, primary screen, biochemical, AlphaScreen, single concentration; inhibition, % at 9.99 µM; hit rate 0.66% among 390,000; AlphaScreen His-ARNT PAS-B/GST-TACC3 binding, luminescence; TACC3 fragment carries E629A point mutation; Transforming acidic coiled-coil-containing protein 3 (Homo sapiens), Q9Y6A5;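 active means mean inhibition of replicates at least 50% and at least half of replicates each reaching 50%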;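 further: 0% = complete ARNT plus TACC3 wells and 100% = ARNT alone without TACC3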
Cmpd fluor yeast: counter-screen for efflux pump inhibitors: compound fluorescence; fluorescence ratio to DMSO, % at 10 µM; hit rate 4% among 1,700; shares compounds with Efflux pump mplx; S. cerevisiae AD/pABC3, flow cytometry;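 active means fluorescence ratio to DMSO above its plate's cutoff, the plate mean ratio plus 5 SD, cut at about 210% in these data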;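 further: unstained yeast with no Nile Red so the signal is compound autofluorescence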
Mdr1 pump inh: inhibitors of Candida albicans Mdr1 efflux, confirmation, flow cytometry, singleplex, Cherry Pick1 set; shares compounds with Efflux pump mplx; S. cerevisiae AD/CaMDR1, Nile Red efflux; inhibition, % at 10 µM; hit rate 1% among 1,700; AID 588518, 2011; in the data active means inhibition above about 26%;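 further: 0% = DMSO vehicle and 100% = reference inhibitor; higher means more Nile Red retained so more efflux inhibition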
CaCdr2 efflux inh: inhibitors of Candida albicans Cdr2 efflux pump, confirmation, S. cerevisiae AD/CaCDR2, flow cytometry, cherry pick 1, singleplex; AID 588520, 2011; Nile Red retention; shares compounds with Efflux pump mplx; hit rate 4% among 1,700; Nile Red retention ratio vs DMSO, % at 10 µM; in the data active means Nile Red retention ratio vs DMSO above about 190%;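 further: higher ratio means more blocking of Cdr2 efflux of the dye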
CaCdr1 efflux inh: inhibitors of Candida albicans Cdr1 efflux pump, confirmation, S. cerevisiae AD/CaCDR1, flow cytometry, cherry pick 1, singleplex; shares compounds with Efflux pump mplx; hit rate 1% among 1,700; AID 588522, 2011; Nile Red efflux; inhibition, % at 10 µM;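 active means inhibition above the screen-wide mean plus twice its standard deviation, cut at about 32% in these data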
Numbers without * were called inactive; i = inactive; . = no result given; + = active, no number. In the library only some 2.1% were active in any assay of this set; here they are far more common.

SMILES	Efflux pump mplx	Mot1-301 SUMO	UCH37 DUB inh	RTF Ca sens inh	RTF Ca sens act	ARNT-TACC3 inh	Cmpd fluor yeast	Mdr1 pump inh	CaCdr2 efflux inh	CaCdr1 efflux inh
O=C1OCC/C1=C\c1ccccc1	6.8*	0	0	-17	-3	-3	101	0	85	0
Cc1ccc(CNC(=O)CCCn2nc(C)c3c(C)n(-c4ccccc4)nc3c2=O)cc1	0	82	-1	-9	1	-31	111	0	108	0
C=C(C)C1CC=C(C)C(=NNC(=O)c2ccoc2C)C1 (centres undefined)	.	.	2	.	.	.	.	.	.	.
CCOC(=O)c1c(C)[nH]c(C(=O)N/N=C\c2ccccc2O)c1C	0	-3	.	-4	-19	2	.	.	.	.
Brc1ccccc1C=NNc1ccccn1	.	.	0	.	.	.	.	.	.	.
Cc1ccc(C)c(OCCC(=O)NNC(=O)c2ccncc2)c1	0	162	1	-4	1	0	.	.	.	.
Cc1cc2c(C)nc(NN=Cc3ccc(F)cc3)nc2o1	.	.	-12	.	.	.	.	.	.	.
COc1ccc2sc(-c3ccccc3OC)c(-c3ccc(OCCN4CCOCC4)cc3)c2c1	128*	.	0	2	-3	-3	106	89*	94	100*
Cn1cc(/C=C/c2cc[n+](C)cc2)c2cc(Cl)ccc21	5.9*	-17	15	-178	206*	-1	735*	3	99	2
CC1Cc2ccccc2N1CC(=O)Nc1ccc2c(c1)OCO2 (centres undefined)	12*	14	2	0	0	3	134	1	104	1
COc1ccc(-c2[nH]c(-c3ccc4c(c3)OCO4)nc2-c2ccccc2)cc1	0.3*	18	-93	0	0	5	105	0	114	0
CCCCCCCC(=O)Nc1cc(C(=O)NCCC)ccc1N1CCC2(CC1)CC(c1ccccc1)=NO2	0.9*	0	1	-2	0	-4	117	0	116	0
O=C(COC(=O)c1ccc(O)cc1O)NCCN1C(=O)CSC1=O	0	16	0	0	-1	-3	100	0	97	0
C(=N\N1CCOCC1)/c1nc(-c2ccccc2)n2ccccc12	0	3	.	-9	5	-8	.	.	.	.
Cc1ccc(NCC(=O)NN=Cc2cc(O)ccc2[N+](=O)[O-])cc1	.	.	10	.	.	.	.	.	.	.
Cc1cccc(C(=O)ON=C2CCCc3ccccc32)c1	.	.	3	.	.	.	.	.	.	.
NC(=O)NN=Cc1cccs1	.	.	3	.	.	.	.	.	.	.
Cn1cc(Br)c(C(=O)Nc2sc3c(c2C(N)=O)CCC3)n1	0	659	-35	-1	7	-2	100	0	93	0
CC(C)NCCCOc1ccc(Cl)cc1Br	1.3*	-14	3	-13	5	-4	98	0	107	0
C/C(=N\N(c1ccccc1)c1ccccc1)c1ccco1	0	187	.	1	6	1	.	.	.	.
Cc1ccc(S(=O)(=O)Nc2cc(C)c(O)c(Sc3n[nH]c(C)n3)c2)cc1	0	-19	1	-4	-7	0	99	-1	109	0
CCCC(=O)NC(c1ccco1)c1cc(Cl)c2cccnc2c1O (centres undefined)	0	-9	2	-17	7	1	.	.	.	.
CC(C)(C)OC(=O)NCc1ccc(NC(=O)c2nc[nH]c2C(=O)NCCCCCCNC(=O)c2[nH]cnc2C(=O)Nc2ccc(CNC(=O)OC(C)(C)C)cc2)cc1	1.8*	-12	0	-6	-2	-8	106	1	123	2
CCOc1cccc(-c2c(C(=O)NN=C(C)c3cccs3)nnn2-c2nonc2N)c1	.	.	4	.	.	.	.	.	.	.
COC(=S)NC(=NS(=O)(=O)c1ccc(Cl)cc1)c1ccccc1	.	.	1	.	.	.	.	.	.	.
SMILES	Efflux pump mplx	Mot1-301 SUMO	UCH37 DUB inh	RTF Ca sens inh	RTF Ca sens act	ARNT-TACC3 inh	Cmpd fluor yeast	Mdr1 pump inh	CaCdr2 efflux inh	CaCdr1 efflux inh
COC(=O)c1ccccc1NC(=S)N(Cc1ccc2c(c1)OCO2)Cc1cc2ccc(OC)cc2[nH]c1=O	6.4*	-15	.	-2	7	12	99	0	96	0
COc1ccc(NC(=O)CSc2nnc(Cc3cccs3)n2-c2ccc(C)cc2)cc1	0	-3	1	-5	-6	1	97	0	97	0
CC(=NN(c1ccccc1)c1ccccc1)c1ccc(N)cc1	.	.	3	.	.	.	.	.	.	.
CNC(=S)NN=Cc1cn(Cc2c(F)cccc2Cl)c2ccccc12	.	.	8	.	.	.	.	.	.	.
Cc1ccc(C(=O)COc2ccccc2-c2ccccc2)cc1C	13*	-1	4	-3	10	.	100	0	91	1
Cn1cccc1/C=C1\SC(=S)N(NC(=O)c2ccccc2)C1=O	0	59	11	-27	21	12	.	.	.	.
O=C(Cc1ccccc1[N+](=O)[O-])Nc1ccc2c(c1)OCO2	1.3*	-10	3	-10	0	-1	103	0	89	0
CC1CC(C)CN(c2ncc3c(n2)CC(c2ccc(Cl)cc2)CC3=O)C1 (centres undefined)	6.7*	-13	-1	-11	-8	-23	111	0	112	0
C=CCn1c(SCc2ccc(C(=O)OC)cc2)nnc1-c1sc(N)nc1C	15*	2	1	-5	2	-3	106	0	101	0
CC1(c2nnc(Cc3ccccc3)o2)CC(c2ccc(C#N)cc2)=NO1 (centres undefined)	0	23	-1	-5	-5	2	.	.	.	.
CC(=O)[C@]1(O)Cc2c(O)c3c(c(O)c2[C@@H](O[C@H]2C[C@H](N)[C@H](O)[C@H](C)O2)C1)C(=O)c1ccccc1C3=O	0	-20	6	.	.	.	.	.	.	.
CN(C)Cc1c(O)ccc2c1O/C(=C\C=C\c1ccccc1)C2=O	0.6*	1	15	-55	26	4	83	0	104	0
